# Active and inactive are the calls of the source. The calls are words filed in the database; no cut-off is given here.
# How the values were obtained:
# [1] = test system: NCI-H1975; assay: Potency index, ratio of compound cisplatin IC50 to compound IC50 for human NCI-H1975 cells using 10% 2-HPbetaCD compound formulation; assay type: functional
# [2] = species on record: Bos taurus; assay: Binding affinity to calf thymus DNA assessed as increase in viscosity at 10 to 70 uM using 10% 2HPbetaCD/water compound formulation by Ostwald viscometric method
# [3] = Aqueous solubility of the compound in water; assay type: physicochemical; details: buffer
# [4] = test system: Mus musculus; assay: Acute toxicity in C57BL/6 mouse assessed as weight loss at 20 mg/kg, ip administered as 20% 2HPbetaCD formulation; assay type: organism-based; details: in vivo
# In short: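 Female/male not stated; C57BL/6 mice received 20 mg/kg IP on day zero in 100 μL of 20% (w/v) 2-HPβCD, then a second 15 mg/kg IP dose on day fourteen. Vehicle controls got 100 μL of 20% 2-HPβCD IP on days 0, 7, 14, 21, 25 and 29. Body weight and behaviour were monitored throughout, with survival plotted Kaplan-Meier.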
# [5] = test system: NCI-H23; assay: Growth inhibition of human NCI-H23 cells after 24 hrs by SRB assay; assay type: functional; details: NCI-H23, 24 h
# [6] = test system: NCI-H322M; assay: Growth inhibition of human NCI-H322M cells assessed as cell growth at 10 uM after 24 hrs by SRB assay relative to control; assay type: functional; details: read-out: Activity
# In short: (§1)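 NCI DTP one-dose screen: cells plated at density set by doubling rate, incubated overnight, then exposed to compound at 10 μM for 24 hours. Growth percentage from protein density at end versus start of experiment, relative to initial cell number.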
# [7] = test system: NCI-H522; assay: Growth inhibition of human NCI-H522 cells after 24 hrs by SRB assay; assay type: functional; details: NCI-H522, 24 h
# [8] = test system: A549; assay: Antiproliferative activity against human A549 cells using 1% DMSO/water compound formulation after 72 hrs by MTT assay; assay type: functional, cell-based; details: A549, 72 h
# In short: (§2)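 MTT anti-proliferation on NSCLC lines. Compounds dissolved in DMSO, diluted with water to 1% DMSO, then into growth medium (max 0.032% DMSO on cells); or dissolved in 10% (w/v) 2-HPβCD in water, then diluted (max 0.008% w/w 2-HPβCD in wells; vehicle controls at 0.008%). IC50 = concentration giving 50% loss of viability versus control cells. Cisplatin dissolved in water with stirring.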
# [9] = test system: HOP-92; assay: Growth inhibition of human HOP92 cells assessed as cell growth at 10 uM after 24 hrs by SRB assay relative to control; assay type: functional; details: HOP-92, 24 h, read-out: Activity; in short: as §1
# [10] = test system: NCI-H226; assay: Growth inhibition of human NCI-H226 cells assessed as cell growth at 10 uM after 24 hrs by SRB assay relative to control; assay type: functional; details: NCI-H226, 24 h, read-out: Activity; in short: as §1
# [11] = test system: NCI-H1975; assay: Antiproliferative activity against human NCI-H1975 cells using 10% 2-HPbetaCD compound formulation after 72 hrs by MTT assay; assay type: functional, cell-based; details: NCI-H1975, 72 h; in short: as §2
# [12] = test system: NCI-H460; assay: Induction of apoptosis in human NCI-H460 cells at 40 uM up to 12 hrs using 10% 2HPbetaCD/water compound formulation by Annexin V-FITC/propidium iodide staining based fluorescence microscopic method; assay type: functional, cell-based
# In short: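 Annexin V-FITC/propidium iodide staining of H460 cells in 6-well plates. Compound given in 10% (w/v) 2-HPβCD aqueous solution. Imaged at 12, 14, 17 and 20 h with 20× objective as merged transmitted, green and red channels. Controls: 2-HPβCD and cisplatin, 20 h.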
# [13] = test system: HOP-62; assay: Growth inhibition of human HOP62 cells after 24 hrs by SRB assay; assay type: functional; details: HOP-62, 24 h
# [14] = test system: NCI-H460; assay: Antiproliferative activity against human NCI-H460 cells using 10% 2-HPbetaCD compound formulation after 72 hrs by MTT assay; assay type: functional, cell-based; details: NCI-H460, 72 h; in short: as §2
# [15] = test system: HOP-92; assay: Growth inhibition of human HOP92 cells after 24 hrs by SRB assay; assay type: functional; details: HOP-92, 24 h
# [16] = test system: NCI-H460; assay: Disruption of mitochondrial membrane potential in human NCI-H460 cells at 40 uM up to 1 hr […] by JC1/DAPI staining based confocal microscopic method; assay type: functional, cell-based
# [17] = test system: NCI-H460; assay: Induction of apoptosis in human NCI-H460 cells assessed as blebbing at 40 uM up to 6 hrs using 1% DMSO/water compound formulation by Annexin V-FITC/propidium iodide staining based fluorescence microscopic method; assay type: functional, cell-based
# [18] = test system: EKVX; assay: Growth inhibition of human EKVX cells assessed as cell growth at 10 uM after 24 hrs by SRB assay relative to control; assay type: functional; details: read-out: Activity; in short: as §1
# [19] = read-out: LC50 (the source's name)
smiles,measurement,setting,value
CCc1n(Cc2ccc3ccccc3c2)cc[n+]1Cc1ccc2ccccc2c1.[Br-],Ratio IC50,[1],17
same,Activity,[2],inactive
same,solubility,[3],< 500 µg/mL
same,Activity,[4],Toxic
same,GI50,[5],396 nM
same,TGI,[5],2020 nM
same,CC50,[5]; [19],2020 nM
same,growth at 10 µM,[6],44.3%
same,GI50,[7],303 nM
same,TGI,[7],1440 nM
same,CC50,[7]; [19],1440 nM
same,IC50,[8],2630 nM
same,growth at 10 µM,[9],-31.4%
same,growth at 10 µM,[10],6.75%
same,IC50,[11],560 nM
same,Activity,[12],inactive
same,GI50,[13],1420 nM
same,LC50,[13],9360 nM
same,TGI,[13],3650 nM
same,IC50,[14],990 nM
same,GI50,[15],338 nM
same,TGI,[15],1770 nM
same,CC50,[15]; [19],1770 nM
same,Activity,[16],Active
same,Activity,[17],Active
same,growth at 10 µM,[18],11.9%
